The subject of experiment [1] is RKO. The experiment is described as follows: Cytotoxicity against proliferating RKOp27 cells after 72 hrs by Alamar Blue assay. The class given is functional, cell-based. The settings on record: Homo sapiens. Put shortly:
(§1)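 Human colon carcinoma RKOp27 line carrying ponasterone-A-inducible p27kip1. Induction gives G1-arrested cells, and uninduced cells stay proliferating. Viability was read as metabolic activity by Alamar Blue. IC50 values are the mean ± SD of two independent experiments, each with quadruplicate samples per concentration.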

In experiment [2] the test system is RKO. The experiment is described as follows: Cytotoxicity against cell cycle arrested RKOp27 cells after 72 hrs by alamar blue assay. The class given is functional, cell-based. The settings on record: Homo sapiens. A digest of the protocol:
as §1

For a further experiment, the target named is Tubulin (Bos taurus). The experiment is described as follows: Inhibition of [3H]colchicine binding to beta tubulin.
The target in the next experiment is Tubulin (Bos taurus, UniProt Q6B856+Q862L2+Q862F3). The experiment is described as follows: Inhibition of MAP containing bovine brain tubulin polymerization. The experiment is classed as functional.
The test system of experiment [3] is RKO. The experiment is described as follows: Cytotoxicity against RKOp27 cells at 30 uM after 72 hrs by alamar blue assay. The settings on record: Homo sapiens. The class given is functional, cell-based.

On to `Cc1cn(-c2csc(Nc3cccc(Br)c3)n2)c(C)n1`, for which the half-inhibitory concentration (IC50) in the experiment on RKO [1] and with RKO [2] was more than 100 µM throughout.
`COc1ccc(Nc2nc(-n3ccnc3C)cs2)cc1`: the IC50 was 8 µM at Tubulin (Bos taurus), 1.6 µM in the experiment on RKO [1] and more than 100 µM in the experiment with RKO [2].
With `c1ccc(Nc2nc(-n3cnc4ccccc43)cs2)cc1`, the IC50 with RKO [1] and in the experiment on RKO [2] was more than 100 µM throughout.
Regarding `COc1ccc(Nc2nc(-n3ccnc3)cs2)cc1`, the 50% inhibitory concentration (IC50) with RKO [1] and in the experiment on RKO [2] was more than 100 µM throughout.
For `Cc1nc2ccccc2n1-c1csc(Nc2ccc(Br)cc2)n1`, the IC50 on Tubulin (Bos taurus) was determined as 1.25 µM; against Tubulin, 1.2 µM; in the experiment on RKO [1] it was 0.09 µM; with RKO [2] it was 60 µM.
Taken in the same sequence, the figures for `COc1ccc(Nc2nc(-n3c(C)nc4ccccc43)cs2)cc1` were 0.75 µM, 1.25 µM, 0.025 µM and 52.5 µM.
With `Cc1nccn1-c1csc(Nc2ccc(Br)cc2)n1`, the Activity result in the experiment with RKO [3] was “Not toxic”. In addition, the IC50 is 30 µM in the experiment on RKO [1] and more than 100 µM in the experiment with RKO [2].
As for `COc1cc([C@@H]2c3cc4c(cc3[C@H](O)[C@H]3COC(=O)[C@H]23)OCO4)cc(OC)c1OC` [PODOFILOX], the IC50 in the experiment with RKO [1] was 0.029 µM; in the experiment with RKO [2] it was more than 0.5 µM.
On the same counts, the results for `c1ccc(Nc2nc(-n3ccnc3)cs2)cc1` are more than 100 µM and more than 100 µM.
In the case of `COc1ccc(Nc2nc(-n3cc(C)nc3C)cs2)cc1`, the IC50 was 7.5 µM on Tubulin (Bos taurus), 0.25 µM in the experiment on RKO [1] and more than 100 µM with RKO [2].
On the same counts, the results for `Brc1ccc(Nc2nc(-n3cnc4ccccc43)cs2)cc1` are 100 µM, more than 100 µM and more than 100 µM.
Take `COc1cccc(Nc2nc(-n3ccnc3C)cs2)c1`: the IC50 in the experiment with RKO [1] is 22.5 µM; with RKO [2], more than 100 µM.
As for `Cc1ccc(Nc2nc(-n3ccnc3C)cs2)cc1`, the half-maximal inhibitory concentration (IC50) at Tubulin (Bos taurus) was 0.75 µM; against Tubulin, 3 µM; with RKO [1], 0.45 µM; in the experiment with RKO [2], more than 100 µM.
In the case of `Cc1nc2ccccc2n1-c1csc(Nc2ccccc2)n1`, the results for the IC50 with RKO [1] and in the experiment on RKO [2] were 40 µM and 50 µM, respectively.
Take `Cc1nccn1-c1csc(Nc2cccc(Br)c2)n1`: the IC50 in the experiment on RKO [1] and in the experiment on RKO [2] was more than 100 µM in each case.
Turning to `Cc1nc2ccccc2n1-c1csc(Nc2cccc(Br)c2)n1`, the IC50 with RKO [1] worked out at 36 µM; in the experiment with RKO [2], 85 µM.
Consider `Cc1cn(-c2csc(Nc3ccc(Br)cc3)n2)c(C)n1`, for which the IC50 on Tubulin (Bos taurus) was 4 µM; with RKO [1] it was 0.4 µM; with RKO [2] it was 45 µM.
As for `COc1cccc(Nc2nc(-n3cc(C)nc3C)cs2)c1`, the IC50 in the experiment with RKO [1] was found to be 22.5 µM; with RKO [2], 60 µM.
In the case of `Cc1nccn1-c1csc(Nc2ccc(S(N)(=O)=O)cc2)n1`, the IC50 in the experiment on RKO [1] is 49 µM; in the experiment with RKO [2], more than 100 µM.
Taken in the same sequence, the figures for `COc1cc2c(c(OC)c1OC)-c1ccc(OC)c(=O)cc1[C@@H](NC(C)=O)CC2` [COLCHICINE] were 0.016 µM and more than 5 µM.
For `Cc1nc(C)c(-c2csc(Nc3ccc(Br)cc3)n2)s1`, the figures for the IC50 at Tubulin (Bos taurus), in the experiment with RKO [1] and in the experiment on RKO [2] were 1 µM, 0.7 µM and 30 µM, respectively.
For the molecule `Cc1nc2ccccc2n1-c1csc(Nc2ccc(S(N)(=O)=O)cc2)n1`, the IC50 is 45 µM in the experiment with RKO [1] and 95 µM in the experiment with RKO [2].
Taken in the same sequence, the figures for `COc1ccc(Nc2nc(-n3cnc4ccccc43)cs2)cc1` were more than 100 µM and more than 100 µM.
In the case of `Cc1ccc(Nc2nc(-n3cc(C)nc3C)cs2)cc1`, the IC50 is 6.25 µM at Tubulin (Bos taurus), 0.2 µM in the experiment with RKO [1] and more than 100 µM in the experiment on RKO [2].
As to `COc1cccc(Nc2nc(-n3c(C)nc4ccccc43)cs2)c1`, the IC50 with RKO [1] came to 40 µM; in the experiment on RKO [2], 60 µM.
Regarding `Cc1nccn1-c1csc(Nc2ccccc2)n1`, the figures for the concentration for half-maximal inhibition (IC50) in the experiment on RKO [1] and in the experiment with RKO [2] were 32.5 µM and more than 100 µM, respectively.

(Values after ChEMBL document CHEMBL1137258 (J Med Chem, 2006).)
